Assay results as given in ChEMBL document CHEMBL1127647, “Synthesis and antiviral activities of 8-alkynyl-, 8-alkenyl-, and 8-alkyl-2'-deoxyadenosine analogues” (1994).
In brackets after ≈: the same amount, converted by molar mass.

How the values were obtained:
Type in all cases: functional
HeLa = assay: Minimum inhibitory concentration to reduce cytopathicity by 50% in morphology of human carcinoma cells (HeLa)
Summary of the method: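 Cytotoxicity endpoint is the minimum compound concentration that causes a microscopically detectable alteration of normal host cell morphology.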

ESM = assay: Minimum inhibitory concentration to reduce cytopathicity by 50% in morphology of human embryonic skin-muscle cells (ESM)
MDCK [1] = assay: Minimum inhibitory concentration required for antiviral activity to reduce Influenza A virus (Ishikawa) induced cytopathicity in Madin-Darby canine kidney cells (MDCK); settings: Canis lupus familiaris
Summary of the method: (§1)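 Endpoint is the compound concentration that reduces virus-induced cytopathicity in the host cell monolayer by 50%.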

Vaccinia virus = assay: Minimum inhibitory concentration required for antiviral activity to reduce Vaccinia virus (VV) induced cytopathicity in human embryonic skin-muscle cells (ESM); settings: Orthopoxvirus vaccinia; summary of the method: as §1
MDCK [2] = assay: Minimum inhibitory concentration to reduce cytopathicity by 50% in morphology of Madin-Darby canine kidney cells (MDCK); settings: Canis lupus familiaris
[3] = system: Respiratory syncytial virus; assay: Minimum inhibitory concentration required for antiviral activity to reduce Respiratory syncytial virus (RSV) (Long) induced cytopathicity in human carcinoma cells (HeLa); summary of the method: as §1
HEL [4] = assay: Minimum inhibitory concentration required for antiviral activity to reduce Varicella Zoster virus (VZV) (Oka) induced cytopathicity in human embryonic lung cells (HEL)
HEL [5] = assay: Minimum inhibitory concentration required for antiviral activity to reduce TK Varicella Zoster virus (VZV) (07/1) induced cytopathicity in human embryonic lung cells (HEL)
MDCK [6] = assay: Minimum inhibitory concentration required for antiviral activity to reduce influenza B virus (Singapore) induced cytopathicity in Madin-Darby canine kidney cells (MDCK); settings: Canis lupus familiaris; summary of the method: as §1
[7] = system: Vesicular stomatitis virus; assay: Minimum inhibitory concentration required for antiviral activity to reduce Vesicular stomatitis virus (VSV) induced cytopathicity in human embryonic skin-muscle cells (ESM); summary of the method: as §1
Human alphaherpesvirus 1 = assay: Minimum inhibitory concentration required for antiviral activity to reduce TK-HSV-1 (B2006) induced cytopathicity in human embryonic skin-muscle cells (ESM); summary of the method: as §1
HEL [8] = assay: Minimum inhibitory concentration required for antiviral activity to reduce Cytomegalovirus (CMV) (Davis) induced cytopathicity in human embryonic lung cells (HEL); summary of the method: as §1
HEL [9] = assay: Minimum inhibitory concentration required for antiviral activity to reduce Cytomegalovirus (CMV) (AD-169) induced cytopathicity in human embryonic lung cells (HEL); summary of the method: as §1
HEL [10] = assay: Minimum inhibitory concentration to reduce cytopathicity by 50% in proliferation of human embryonic lung cells (HEL)
Summary of the method: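 Host cell toxicity is read as the compound concentration that reduces HEL cell proliferation by 50%.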

Compound	MIC (HeLa) [µg/mL]	MIC (ESM) [µg/mL]	MIC (MDCK [1]) [µg/mL]	MIC (Vaccinia virus) [µg/mL]	MIC (MDCK [2]) [µg/mL]	MIC [3] [µg/mL]	MIC (HEL [4]) [µg/mL]	MIC (HEL [5]) [µg/mL]	MIC (MDCK [6]) [µg/mL]	MIC [7] [µg/mL]	MIC (Human alphaherpesvirus 1) [µg/mL]	MIC (HEL [8]) [µg/mL]	MIC (HEL [9]) [µg/mL]	MIC (HEL [10]) [µg/mL]
CC#Cc1nc2c(N)ncnc2n1[C@H]1C[C@H](O)[C@@H](CO)O1	> 200	> 400	> 200	300 (≈ 1040 µM)	> 200	> 200	40 (≈ 138 µM)	40 (≈ 138 µM)	> 200	150 (≈ 519 µM)	150 (≈ 519 µM)	20 (≈ 69.1 µM)	20 (≈ 69.1 µM)	40 (≈ 138 µM)
CCC/C=C\c1nc2c(N)ncnc2n1[C@H]1C[C@H](O)[C@@H](CO)O1	> 200	≥ 200	> 200	> 100	> 200	100 (≈ 313 µM)	> 50	> 50	> 200	> 100	> 100	> 50	> 50	40 (≈ 125 µM)
CCCCCc1nc2c(N)ncnc2n1[C@H]1C[C@H](O)[C@@H](CO)O1	100 (≈ 311 µM)	> 200	> 100	150 (≈ 467 µM)	100 (≈ 311 µM)	> 100	20 (≈ 62.2 µM)	20 (≈ 62.2 µM)	> 100	70 (≈ 218 µM)	> 100	10 (≈ 31.1 µM)	10 (≈ 31.1 µM)	30 (≈ 93.3 µM)
CCCc1nc2c(N)ncnc2n1[C@H]1C[C@H](O)[C@@H](CO)O1	> 200	> 400	> 200	70 (≈ 239 µM)	> 200	> 200	20 (≈ 68.2 µM)	7 (≈ 23.9 µM)	> 200	400 (≈ 1360 µM)	> 300	20 (≈ 68.2 µM)	20 (≈ 68.2 µM)	170 (≈ 580 µM)
C/C=C\c1nc2c(N)ncnc2n1[C@H]1C[C@H](O)[C@@H](CO)O1	> 200	≥ 100	> 200	> 100	> 200	> 200	> 50	> 50	> 200	> 100	> 100	> 50	> 50	> 50
C#Cc1nc2c(N)ncnc2n1[C@H]1C[C@H](O)[C@@H](CO)O1	4 (≈ 14.5 µM)	10 (≈ 36.3 µM)	> 20	> 4	20 (≈ 72.7 µM)	> 4	7 (≈ 25.4 µM)	4 (≈ 14.5 µM)	> 20	> 4	> 4	4 (≈ 14.5 µM)	2 (≈ 7.27 µM)	2 (≈ 7.27 µM)
CCc1nc2c(N)ncnc2n1[C@H]1C[C@H](O)[C@@H](CO)O1	> 200	> 400	> 200	> 400	> 200	> 200	> 100	55 (≈ 197 µM)	> 200	> 400	300 (≈ 1070 µM)	70 (≈ 251 µM)	70 (≈ 251 µM)	> 200
CCCC#Cc1nc2c(N)ncnc2n1[C@H]1C[C@H](O)[C@@H](CO)O1	100 (≈ 315 µM)	400 (≈ 1260 µM)	30 (≈ 94.5 µM)	150 (≈ 473 µM)	100 (≈ 315 µM)	> 100	40 (≈ 126 µM)	20 (≈ 63 µM)	> 100	70 (≈ 221 µM)	100 (≈ 315 µM)	10 (≈ 31.5 µM)	10 (≈ 31.5 µM)	10 (≈ 31.5 µM)
CCCCC/C=C\c1nc2c(N)ncnc2n1[C@H]1C[C@H](O)[C@@H](CO)O1	100 (≈ 288 µM)	> 100	12 (≈ 34.5 µM)	20 (≈ 57.6 µM)	100 (≈ 288 µM)	14 (≈ 40.3 µM)	15 (≈ 43.2 µM)	10 (≈ 28.8 µM)	> 100	> 40	> 40	20 (≈ 57.6 µM)	30 (≈ 86.4 µM)	20 (≈ 57.6 µM)
CCCCCCCc1nc2c(N)ncnc2n1[C@H]1C[C@H](O)[C@@H](CO)O1	100 (≈ 286 µM)	> 100	20 (≈ 57.2 µM)	20 (≈ 57.2 µM)	100 (≈ 286 µM)	20 (≈ 57.2 µM)	10 (≈ 28.6 µM)	6 (≈ 17.2 µM)	> 100	> 40	> 40	4 (≈ 11.4 µM)	4 (≈ 11.4 µM)	13 (≈ 37.2 µM)
CCCCCC#Cc1nc2c(N)ncnc2n1[C@H]1C[C@H](O)[C@@H](CO)O1	100 (≈ 290 µM)	> 200	> 100	7 (≈ 20.3 µM)	100 (≈ 290 µM)	30 (≈ 86.9 µM)	15 (≈ 43.4 µM)	8 (≈ 23.2 µM)	100 (≈ 290 µM)	20 (≈ 57.9 µM)	> 100	7 (≈ 20.3 µM)	2 (≈ 5.79 µM)	6 (≈ 17.4 µM)
Nc1nc2c(ncn2COCCO)c(=O)[nH]1 [ACYCLOVIR]	–	> 400	–	> 400	–	–	–	–	–	> 400	100 (≈ 444 µM)	50 (≈ 222 µM)	35 (≈ 155 µM)	> 200
O=c1[nH]c(=O)n([C@H]2C[C@H](O)[C@@H](CO)O2)cc1/C=C/Br [BRIVUDINE]	–	> 400	–	2 (≈ 6 µM)	–	–	0.004 (≈ 0.012 µM)	> 10	–	> 400	> 200	70 (≈ 210 µM)	70 (≈ 210 µM)	> 200
Nc1ncnc2c1ncn2[C@H]1C[C@H](O)[C@@H](CO)O1 [DEOXYADENOSINE]	200 (≈ 796 µM)	> 400	> 200	> 400	> 200	20 (≈ 79.6 µM)	> 100	> 100	> 200	> 400	> 400	> 100	> 100	–
NC(=O)c1ncn([C@@H]2O[C@H](CO)[C@@H](O)[C@H]2O)n1 [RIBAVIRIN]	–	> 400	–	70 (≈ 287 µM)	–	–	–	–	–	> 400	> 300	–	–	–
